# Results published in ChEMBL document CHEMBL1250541, “20-Aminosteroids as a novel class of selective and complete androgen receptor antagonists and inhibitors of prostate cancer cell growth” (Bioorg Med Chem, 2010).
# The source made the active and inactive calls. The rule behind the calls is not given here.
# Columns and labels:
# LNCaP [1] = experiment: Cytotoxicity against human LNCAP cells at 10 uM after 2 days; type: functional, cell-based
# How it was run: (§1)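 Cells seeded in triplicate in 6-well plates at 25 × 10³ (LNCaP) or 5 × 10³ (PC3) per well in medium with 5% FCS. After 2 days they were treated with DMSO or compounds, with medium and compound renewed every second/third day. Cells were counted on the indicated days and normalized to day 0. Atraric acid served as positive control.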
# [2] = target: T1, Androgen receptor (Homo sapiens) (UniProt P10275); experiment: Agonist activity at human androgen receptor expressed in human CV1 cells assessed as induction of receptor-mediated transactivation by MMTV-luciferase reporter gene assay; type: functional, cell-based; conditions: CV-1
# T1 sequence (whole entry): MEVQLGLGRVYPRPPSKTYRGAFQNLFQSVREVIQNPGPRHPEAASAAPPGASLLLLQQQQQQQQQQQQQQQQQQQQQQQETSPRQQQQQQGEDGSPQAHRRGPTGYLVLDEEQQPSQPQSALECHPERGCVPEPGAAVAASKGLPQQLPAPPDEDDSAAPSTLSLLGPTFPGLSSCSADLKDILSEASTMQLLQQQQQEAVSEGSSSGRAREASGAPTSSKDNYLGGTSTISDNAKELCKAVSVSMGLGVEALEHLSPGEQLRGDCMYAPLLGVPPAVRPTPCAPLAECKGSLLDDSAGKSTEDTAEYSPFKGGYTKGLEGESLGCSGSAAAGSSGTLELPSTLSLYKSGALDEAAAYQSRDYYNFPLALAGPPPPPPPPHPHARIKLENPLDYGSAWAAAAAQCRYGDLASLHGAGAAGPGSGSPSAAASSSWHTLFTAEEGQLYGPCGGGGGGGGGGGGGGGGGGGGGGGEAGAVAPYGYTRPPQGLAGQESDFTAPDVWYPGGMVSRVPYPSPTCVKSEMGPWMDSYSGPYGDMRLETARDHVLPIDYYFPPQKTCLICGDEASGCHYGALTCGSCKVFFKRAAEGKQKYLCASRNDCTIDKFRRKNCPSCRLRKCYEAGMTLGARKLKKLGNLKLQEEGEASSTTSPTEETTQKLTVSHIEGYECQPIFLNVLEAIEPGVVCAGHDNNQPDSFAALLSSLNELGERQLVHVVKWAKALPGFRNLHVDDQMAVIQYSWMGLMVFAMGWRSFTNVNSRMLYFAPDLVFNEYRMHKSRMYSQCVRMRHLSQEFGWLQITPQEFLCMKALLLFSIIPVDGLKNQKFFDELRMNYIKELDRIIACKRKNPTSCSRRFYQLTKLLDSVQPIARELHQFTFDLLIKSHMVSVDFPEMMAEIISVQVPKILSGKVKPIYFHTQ
# How it was run: (§2)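 CV1 cells seeded at 1.2 × 10⁵ per well in DMEM with 5% charcoal-stripped serum, CaPO₄-transfected 18 h later with MMTV-luciferase reporter, human AR (wild type or T877A) expression vector and CMV-β-galactosidase control. After 24 h, medium was replaced with compounds alone or R1881. Cells were harvested 96 h later. Luciferase was normalized to β-gal (RLU). Duplicates, repeated at least twice.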
# [3] = test system: Androgen receptor (Homo sapiens), P10275 [T878A]; experiment: Agonist activity at human androgen receptor T877A mutant expressed in human CV1 cells assessed as induction of receptor-mediated transactivation by MMTV-luciferase reporter gene assay; type: functional, cell-based; conditions: CV-1; how it was run: as §2
# Sequence of Androgen receptor (Homo sapiens), P10275 [T878A] (P10275 whole entry T878A): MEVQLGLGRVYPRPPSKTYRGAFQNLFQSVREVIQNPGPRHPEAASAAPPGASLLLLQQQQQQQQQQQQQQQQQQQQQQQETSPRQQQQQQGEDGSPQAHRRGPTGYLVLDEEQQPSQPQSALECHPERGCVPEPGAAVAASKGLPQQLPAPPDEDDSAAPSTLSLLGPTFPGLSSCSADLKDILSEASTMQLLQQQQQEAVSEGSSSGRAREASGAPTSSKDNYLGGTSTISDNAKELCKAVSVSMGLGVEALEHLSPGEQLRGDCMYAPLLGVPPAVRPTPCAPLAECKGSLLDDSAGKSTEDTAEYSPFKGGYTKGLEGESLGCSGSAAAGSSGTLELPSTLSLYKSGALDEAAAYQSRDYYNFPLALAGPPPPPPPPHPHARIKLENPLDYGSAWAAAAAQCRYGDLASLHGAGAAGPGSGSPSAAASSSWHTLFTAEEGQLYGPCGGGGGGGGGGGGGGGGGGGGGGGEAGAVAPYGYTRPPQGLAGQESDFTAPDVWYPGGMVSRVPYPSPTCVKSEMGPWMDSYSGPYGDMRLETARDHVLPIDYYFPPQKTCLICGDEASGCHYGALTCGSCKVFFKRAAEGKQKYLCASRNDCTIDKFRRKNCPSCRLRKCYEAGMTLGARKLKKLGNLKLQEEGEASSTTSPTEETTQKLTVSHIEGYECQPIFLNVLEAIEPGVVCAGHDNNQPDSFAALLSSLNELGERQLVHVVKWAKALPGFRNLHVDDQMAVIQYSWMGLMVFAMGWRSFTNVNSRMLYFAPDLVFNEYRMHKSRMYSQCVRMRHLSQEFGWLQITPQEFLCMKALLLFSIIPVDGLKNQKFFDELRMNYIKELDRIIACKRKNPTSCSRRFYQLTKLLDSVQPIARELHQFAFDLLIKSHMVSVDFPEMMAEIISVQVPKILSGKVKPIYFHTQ
# Androgen receptor = target: T2, Androgen receptor (Homo sapiens, UniProt P10275); experiment: Antagonist activity at human androgen receptor expressed in human CV1 cells assessed as inhibition of receptor-mediated transactivation by MMTV-luciferase reporter gene assay; type: functional, cell-based, CV-1
# T2 sequence (P10275 whole entry): T1 sequence (whole entry)
# [4] = test system: Androgen receptor (Homo sapiens), P10275 [T878A]; experiment: Antagonist activity at human androgen receptor T877A mutant expressed in human CV1 cells assessed as inhibition of receptor-mediated transactivation by MMTV-luciferase reporter gene assay; type: functional, cell-based; conditions: CV-1
# How it was run: (§3)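 CV1 cells in DMEM with 5% charcoal-stripped serum, transfected by CaPO₄ with MMTV-luciferase, wild-type or T877A human AR vector and CMV-β-galactosidase. Compounds were added together with the agonist R1881 24 h post-transfection. After a further 96 h, luciferase was read and normalized to β-gal activity as RLU. Duplicates, repeated at least twice. NBBS antagonist and DMSO served as controls.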
# [5] = target: T1, Androgen receptor (Homo sapiens); experiment: Antagonist activity at human androgen receptor in human LNCAP cells assessed as inhibition of PSA mRNA expression by RT-PCR; type: functional, cell-based
# How it was run: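 LNCaP cells treated with or without androgens plus compounds at 10 µM. DMSO-treated cells served as control. PSA mRNA was normalized to beta-actin expression.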
# [6] = target: T1, Androgen receptor (Homo sapiens); experiment: Antagonist activity at human androgen receptor expressed in human CV1 cells assessed as inhibition of receptor-mediated transactivation at 1 uM by MMTV-luciferase reporter gene assay; type: functional, cell-based; conditions: CV-1; how it was run: as §3
# [7] = test system: Androgen receptor (Homo sapiens), P10275 [T878A]; experiment: Antagonist activity at human androgen receptor T877A mutant expressed in human CV1 cells assessed as inhibition of receptor-mediated transactivation at 1 uM by MMTV-luciferase reporter gene assay; type: functional, cell-based; conditions: CV-1; how it was run: as §3
# PC-3 = experiment: Cytotoxicity against human PC3 cells after 2 days; type: functional, cell-based; how it was run: as §1
# LNCaP [8] = experiment: Induction of senescence in human LNCAP cells assessed as beta galactosidase activity after 3 days; type: functional, cell-based
Structure (SMILES),Activity [2],Activity [3],IC50 (Androgen receptor) [nM],further results
COC(=O)c1c(C)cc(O)c(C)c1O,,,,Activity (LNCaP [1]): Active
C=CC[C@](C)(N)[C@H]1CC[C@H]2[C@@H]3CC=C4C[C@@H](O)CC[C@]4(C)[C@H]3CC[C@@]21C,inactive,Active,,
C=CC(C)[C@@](C)(N)[C@H]1CC[C@H]2[C@@H]3CC=C4C[C@@H](O)CC[C@]4(C)[C@H]3CC[C@@]21C (some centres undefined),inactive,Active,,
C=CC[C@@](C)(N)[C@H]1CC[C@H]2[C@@H]3CC=C4C[C@@H](O)CC[C@]4(C)[C@H]3CC[C@@]21C,inactive,Active,,
C[C@]12CC[C@H]3[C@@H](CC=C4C[C@@H](O)CC[C@@]43C)[C@@H]1CC[C@@H]2[C@@]1(C)CC=CC(=O)N1,inactive,inactive,2000,Activity [4]: Active; Activity [5]: Active
C[C@]12CC[C@H]3[C@@H](CC=C4C[C@@H](O)CC[C@@]43C)[C@@H]1CC[C@@H]2[C@]1(C)CC=CC(=O)N1,inactive,inactive,3000,Activity [6]: Active; Activity [7]: Active; Activity [5]: Active; Activity (LNCaP [1]): Active; Activity (PC-3): inactive; Activity (LNCaP [8]): Active
C[C@]12CC[C@H]3[C@@H](CC=C4C[C@@H](O)CC[C@@]43C)[C@@H]1CC[C@@H]2[C@](C)(N)Cc1ccccc1,inactive,,,
C[C@]12CC[C@H]3[C@@H](CCC4=CC(=O)CC[C@@]43C)[C@@H]1CC[C@@H]2[C@]1(C)CC=CC(=O)N1,inactive,,500,
